Two molecules from ChEMBL document CHEMBL1671633 (Antimicrob Agents Chemother, 2008) can be followed below.

What is called AUC(0-t) is the area under the concentration-time curve up to a stated or last time point. High values mean high exposure, low ones low exposure. As usually defined, the Cmax is the maximum level reached in the sampled fluid or tissue. Broadly, the Tmax is the time at which the peak concentration occurs. As usually defined, the half-life is how long it takes for the measured level to halve. High values mean slow decline, low ones rapid decline. What is called CL/F is the apparent clearance, not corrected for the fraction that reaches the circulation. A word on the AUC: it is the area under the concentration-time curve, a measure of exposure.

Series [1] can be described thus: AUC (0 to 48 hrs) in healthy human at 900 mg, po administered as a single dose measured on day 5 post compound dose by HPLC. It counts as ADME, organism-based. Set-up: time < 48 hr, dose 900 mg, route oral. The note with it: plasma. An outline of the steps: (§1)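 Blood was drawn predose and at 2, 4, 6, 8, 10, 12, 24, 34 and 48 h after the first dose (day 5), and again on day 19 after 7 thrice-weekly doses (72-h sampling). Rifapentine and 25-desacetyl-rifapentine were measured by validated HPLC-UV with trimipramine as internal standard. Parameters came from noncompartmental analysis, with AUC truncated at 48 h.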

Series [2] can be described thus: Cmax in healthy human at 900 mg, po administered as a single dose measured on day 5 post compound dose by HPLC. It counts as ADME, organism-based. Set-up: dose 900 mg, route oral. Particulars: in vivo. An outline of the steps: as §1
Series [3] can be described thus: Tmax in healthy human at 900 mg, po administered as a single dose measured on day 5 post compound dose by HPLC. It counts as ADME, organism-based. Particulars: in vivo. Put shortly:
(§2)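 Healthy volunteers took oral RPT 900 mg thrice weekly, alongside MXF 400 mg daily, after a 750-kcal breakfast. Plasma was sampled over 48 h after the first RPT dose (day 5) and over 72 h after the seventh dose (day 19). RPT was measured by validated HPLC-UV with a trimipramine internal standard. Parameters were derived noncompartmentally, with AUC over 48 h, and compared as day 19/day 5 geometric mean ratios with 90% CI.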

Series [4] can be described thus: Half life in healthy human at 900 mg, po administered as a single dose measured on day 5 post compound dose by HPLC. It counts as ADME, organism-based. The note with it: in vivo. An outline of the steps:
as §1

A short description of series [5]: Apparent oral clearance in healthy human at 900 mg, po administered as a single dose measured on day 5 post compound dose by HPLC. Particulars: in vivo. The series is classed as ADME, organism-based. Put shortly: as §1
Series [6] concerns Homo sapiens. Briefly: Volume of distribution in healthy human at 900 mg, po administered as a single dose measured on day 5 post compound dose by HPLC. The series is classed as ADME, organism-based. Particulars: in vivo. An outline of the steps: as §1
The nature of series [7]: AUC (0 to 48 hrs) in healthy human at 900 mg, po thrice weekly measured on day 19 post compound dose by HPLC. The series is classed as ADME, organism-based. Set-up: time < 48 hr, dose 900 mg, route oral. Particulars: plasma. An outline of the steps:
as §1

Series [8] can be described thus: Cmax in healthy human at 900 mg, po thrice weekly measured on day 19 post compound dose by HPLC. It counts as ADME, organism-based. Set-up: dose 900 mg, route oral. Particulars: in vivo. Put shortly: as §1
The nature of series [9]: Tmax in healthy human at 900 mg, po thrice weekly measured on day 19 post compound dose by HPLC. It counts as ADME, organism-based. Particulars: in vivo. Put shortly:
as §2

Series [10] can be described thus: Half life in healthy human at 900 mg, po thrice weekly measured on day 19 post compound dose by HPLC. Particulars: in vivo. It counts as ADME, organism-based. Put shortly: as §1
Series [11] can be described thus: Apparent oral clearance in healthy human at 900 mg, po thrice weekly measured on day 19 post compound dose by HPLC. Particulars: in vivo. The series is classed as ADME, organism-based. An outline of the steps:
as §1

In series [12] the test system is Homo sapiens. Briefly: Volume of distribution in healthy human at 900 mg, po thrice weekly measured on day 19 post compound dose by HPLC. It counts as ADME, organism-based. Particulars: in vivo. An outline of the steps:
as §1

The test system of series [13] is Homo sapiens. Put plainly: Ratio of AUC (0 to 48 hrs) in healthy human at 900 mg, po thrice weekly measured on day 19 post compound dose to AUC (0 to 48 hrs) in healthy human at 900 mg, po administered as a single dose measured on day 5 post compound dose. The series is classed as ADME, organism-based. The note with it: in vivo. An outline of the steps:
as §2

The test system of series [14] is Homo sapiens. Put plainly: Ratio of Cmax in healthy human at 900 mg, po thrice weekly measured on day 19 post compound dose to Cmax in healthy human at 900 mg, po administered as a single dose measured on day 5. Particulars: in vivo.
In series [15] the test system is Homo sapiens. Briefly: Ratio of Tmax in healthy human at 900 mg, po thrice weekly measured on day 19 post compound dose to Tmax in healthy human at 900 mg, po administered as a single dose measured on day 5. Particulars: in vivo.
For series [16], the system named is Homo sapiens. Put plainly: Ratio of Half life in healthy human at 900 mg, po thrice weekly measured on day 19 post compound dose to Half life in healthy human at 900 mg, po administered as a single dose measured on day 5. Particulars: in vivo.
The subject of series [17] is Homo sapiens. Briefly: Ratio of Volume of distribution in healthy human at 900 mg, po thrice weekly measured on day 19 post compound dose to Volume of distribution in healthy human at 900 mg, po administered as a single dose measured on day 5. The note with it: in vivo.
Series [18] deals with Homo sapiens. Put plainly: Ratio of Apparent oral clearance in healthy human at 900 mg, po thrice weekly measured on day 19 post compound dose to Apparent oral clearance in healthy human at 900 mg, po administered as a single dose measured on day 5. The note with it: in vivo.
The nature of series [19]: AUC (0 to 24 hrs ) in healthy human at 400 mg, po qd measured on day 4 by HPLC. The series is classed as ADME, organism-based. Set-up: time < 24 hr, dose 400 mg, route oral. The note with it: plasma.
The nature of series [20]: Tmax in healthy human at 400 mg, po qd measured on day 4 by HPLC. The note with it: in vivo. It counts as ADME, organism-based. An outline of the steps:
(§3)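 Healthy volunteers took oral MXF 400 mg once daily with a continental breakfast (750 kcal, 20% fat). Sampling was on day 4 (after four doses, MXF alone) or on day 19 (with 900 mg RPT thrice weekly added from day 5; 72-h sampling). Plasma MXF was measured by validated HPLC with fluorescence detection (standard curve 0.20–15 µg/ml). Tmax was derived noncompartmentally.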

A short description of series [21]: AUC (0 to 24 hrs ) in healthy human at 400 mg, po qd coadministered with 900 mg, po thrice weekly of rifapentine on day 5 post compound dose measured on day 19 post compound dose by HPLC. It counts as ADME, organism-based. Set-up: time < 24 hr, dose 400 mg, route oral. Particulars: plasma.
A short description of series [22]: Cmax in healthy human at 400 mg, po qd coadministered with 900 mg, po thrice weekly of rifapentine on day 5 post compound dose measured on day 19 post compound dose by HPLC. Particulars: in vivo. Set-up: dose 400 mg, route oral. The series is classed as ADME, organism-based.
Series [23] is described as follows: Tmax in healthy human at 400 mg, po qd coadministered with 900 mg, po thrice weekly of rifapentine on day 5 post compound dose measured on day 19 post compound dose by HPLC. The series is classed as ADME, organism-based. Particulars: in vivo. An outline of the steps:
as §3

The subject of series [24] is Homo sapiens. Put plainly: AUC (0 to 48 hrs) in healthy human assessed as 25-desacetyl-rifapentine level at 900 mg, po administered as a single dose measured on day 5 post compound dose by HPLC. Set-up: dose 900 mg, time < 48 hr, route oral. The series is classed as ADME, organism-based, Plasma. The note with it: in vivo. An outline of the steps:
as §1

Series [25] concerns Homo sapiens. Briefly: AUC (0 to 48 hrs) in healthy human assessed as 25-desacetyl-rifapentine level at 900 mg, po thrice weekly measured on day 19 post compound dose by HPLC. The series is classed as ADME, organism-based, Plasma. Set-up: dose 900 mg, time < 48 hr, route oral. Particulars: in vivo. Put shortly: as §1
In series [26] the test system is Homo sapiens. Put plainly: Tmax in healthy human assessed as 25-desacetyl-rifapentine level at 900 mg, po administered as a single dose measured on day 5 post compound dose by HPLC. The series is classed as ADME, organism-based. Particulars: in vivo. An outline of the steps:
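Healthy volunteers took a single oral 900 mg rifapentine dose on day 5, after a continental breakfast (750 kcal, 20% fat), alongside ongoing 400 mg daily MXF. Plasma was sampled predose and at 2, 4, 6, 8, 10, 12, 24, 34 and 48 h. 25-desacetyl-RPT was measured by validated HPLC with UV detection and trimipramine internal standard. Tmax was derived noncompartmentally.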

The subject of series [27] is Homo sapiens. Put plainly: Toxicity in healthy human assessed as incidence of adverse events at 400 mg, po qd coadministered with 900 mg, po thrice weekly of rifapentine on day 5 post compound dose measured on day 19 post compound dose. Particulars: in vivo. The series is classed as organism-based. Put shortly: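 Doses were given after a continental breakfast, with no other medications, alcohol or smoking allowed. Adherence was tracked by pill counts and medication diaries, and adverse events were recorded during and after dosing.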

On to `CO[C@H]1/C=C/O[C@@]2(C)Oc3c(C)c(O)c4c(O)c(c(/C=N/N5CCN(C6CCCC6)CC5)c(O)c4c3C2=O)NC(=O)/C(C)=C\C=C\[C@H](C)[C@H](O)[C@@H](C)[C@@H](O)[C@@H](C)[C@H](OC(C)=O)[C@@H]1C` [RIFAPENTINE], for which, in series [1], the AUC(0-t) at 48 h came out at 513 µg·h/mL. Moreover, the figures for the maximum concentration (Cmax) in series [2] and in [8] were 21900 ng/mL and 21200 ng/mL, respectively. Also, the values for the Tmax in series [3] and in series [9] were 5.08 h and 4.77 h, respectively. Besides, the half-life in series [4] is 18.5 h; in [10], 14.8 h. In addition, the CL/F in [5] is 26.5 mL/min; in [11], 36.2 mL/min. Also, the Vd is 40.7 L in the series with Homo sapiens [6] and 43.7 L with Homo sapiens [12]. In series [7], this molecule returned an exposure (AUC) at 48 h of 410 µg·h/mL. In addition, in the series with Homo sapiens [13], the “Ratio AUC” value came out at 0.8. The Ratio in the series with Homo sapiens [14] was determined as 0.96; in the series with Homo sapiens [15], 0.93; in the series on Homo sapiens [16], 0.78; with Homo sapiens [17] it was 1.07; with Homo sapiens [18] it was 1.36.

As to `COc1c(N2C[C@@H]3CCCN[C@@H]3C2)c(F)cc2c(=O)c(C(=O)O)cn(C3CC3)c12` [MOXIFLOXACIN], the AUC at 24 h is 41.9 µg·h/mL in [19] and 34.4 µg·h/mL in [21]. The Tmax in [20] was 2.37 h; in series [23], 2.6 h; in the series with Homo sapiens [26], 24.9 h. In addition, the maximum concentration (Cmax) in series [22] stood at 3330 ng/mL. Moreover, the AUC stood at 461.7 µg·h/mL in the series with Homo sapiens [24] and 369.9 µg·h/mL in the series with Homo sapiens [25]. In the series with Homo sapiens [27], the Activity entry is “Non-toxic”.
